Experimental data from article PMC6203112 (International Journal of Chronic Obstructive Pulmonary …, 2018).

Tests used:
[1] = Study 1 Part 2: adverse events after multiple OD doses via SDDPI; format: in vivo, human
Method in brief: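 In Study 1 Part 2, healthy men were randomized to five parallel, dose-escalating cohorts. Each received test compound (100–1,600 µg) or matching placebo once daily for 7 days via a capsule-based single-dose dry-powder inhaler. AEs and investigator-assessed relation to study medication were recorded. Results are number (%) of subjects in the safety population (randomized, at least one dose).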

[2] = Study 2 Part 1: single ascending dose PK via MDDPI; format: in vivo; conditions: human, plasma, inhaled
Method in brief: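 Blood was collected in lithium heparin, chilled on ice, and centrifuged at 2,000 ×g for 15 min at ~4°C. Plasma was stabilised with 1 M citric acid (100 µL per 1 mL plasma) and stored at ≤−65°C. After solid-phase extraction, samples were assayed by validated LC-MS/MS with heated electrospray and a deuterated internal standard (LLOQ 10 pg/mL). PK parameters were derived non-compartmentally.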

SMILES: CS(=O)(=O)Nc1ccc(C(=O)O[C@@H](Cc2c(Cl)c[n+]([O-])cc2Cl)c2ccc(OC(F)F)c(OCC3CC3)c2)cc1OCC1CC1 [CHF6001]
- Back pain (AE) ([1]; 100 µg OD 7 days, N=8): 0 Number (%) of subjects
- Diarrhea (AE considered related to study medication) ([1]; 100 µg OD 7 days, N=8): 0 Number (%) of subjects
- Flatulence (AE considered related to study medication) ([1]; 100 µg OD 7 days, N=8): 0 Number (%) of subjects
- Headache (AE considered related to study medication) ([1]; 100 µg OD 7 days, N=8): 0 Number (%) of subjects
- Headache (AE) ([1]; 100 µg OD 7 days, N=8): 0 Number (%) of subjects
- Nausea (AE considered related to study medication) ([1]; 100 µg OD 7 days, N=8): 0 Number (%) of subjects
- Parosmia (AE considered related to study medication) ([1]; 100 µg OD 7 days, N=8): 0 Number (%) of subjects
- Severe AE ([1]; 100 µg OD 7 days, N=8): 0 Number (%) of subjects
- AE considered related to study medication ([1]; 300 µg OD 7 days, N=8): 0 Number (%) of subjects
- AE leading to death ([1]; 300 µg OD 7 days, N=8): 0 Number (%) of subjects
- AE leading to withdrawal ([1]; 300 µg OD 7 days, N=8): 0 Number (%) of subjects
- At least one AE ([1]; 300 µg OD 7 days, N=8): 2 (25.0) Number (%) of subjects
- At least one SAE ([1]; 300 µg OD 7 days, N=8): 0 Number (%) of subjects
- Back pain (AE) ([1]; 300 µg OD 7 days, N=8): 0 Number (%) of subjects
- Diarrhea (AE considered related to study medication) ([1]; 300 µg OD 7 days, N=8): 0 Number (%) of subjects
- Flatulence (AE considered related to study medication) ([1]; 300 µg OD 7 days, N=8): 0 Number (%) of subjects
- Headache (AE considered related to study medication) ([1]; 300 µg OD 7 days, N=8): 0 Number (%) of subjects
- Headache (AE) ([1]; 300 µg OD 7 days, N=8): 0 Number (%) of subjects
- Nausea (AE considered related to study medication) ([1]; 300 µg OD 7 days, N=8): 0 Number (%) of subjects
- Parosmia (AE considered related to study medication) ([1]; 300 µg OD 7 days, N=8): 0 Number (%) of subjects
- Severe AE ([1]; 300 µg OD 7 days, N=8): 0 Number (%) of subjects
- AE considered related to study medication ([1]; 600 µg OD 7 days, N=9): 0 Number (%) of subjects
- AE leading to death ([1]; 600 µg OD 7 days, N=9): 0 Number (%) of subjects
- AE leading to withdrawal ([1]; 600 µg OD 7 days, N=9): 0 Number (%) of subjects
- At least one AE ([1]; 600 µg OD 7 days, N=9): 5 (55.6) Number (%) of subjects
- At least one SAE ([1]; 600 µg OD 7 days, N=9): 0 Number (%) of subjects
- Back pain (AE) ([1]; 600 µg OD 7 days, N=9): 0 Number (%) of subjects
- Diarrhea (AE considered related to study medication) ([1]; 600 µg OD 7 days, N=9): 0 Number (%) of subjects
- Flatulence (AE considered related to study medication) ([1]; 600 µg OD 7 days, N=9): 0 Number (%) of subjects
- Headache (AE considered related to study medication) ([1]; 600 µg OD 7 days, N=9): 0 Number (%) of subjects
- Headache (AE) ([1]; 600 µg OD 7 days, N=9): 2 (22.2) Number (%) of subjects
- Nausea (AE considered related to study medication) ([1]; 600 µg OD 7 days, N=9): 0 Number (%) of subjects
- Parosmia (AE considered related to study medication) ([1]; 600 µg OD 7 days, N=9): 0 Number (%) of subjects
- Severe AE ([1]; 600 µg OD 7 days, N=9): 0 Number (%) of subjects
- AE considered related to study medication ([1]; 1,200 µg OD 7 days, N=9): 0 Number (%) of subjects
- AE leading to death ([1]; 1,200 µg OD 7 days, N=9): 0 Number (%) of subjects
- AE leading to withdrawal ([1]; 1,200 µg OD 7 days, N=9): 0 Number (%) of subjects
- At least one AE ([1]; 1,200 µg OD 7 days, N=9): 2 (22.2) Number (%) of subjects
- At least one SAE ([1]; 1,200 µg OD 7 days, N=9): 0 Number (%) of subjects
- Back pain (AE) ([1]; 1,200 µg OD 7 days, N=9): 0 Number (%) of subjects
- Diarrhea (AE considered related to study medication) ([1]; 1,200 µg OD 7 days, N=9): 0 Number (%) of subjects
- Flatulence (AE considered related to study medication) ([1]; 1,200 µg OD 7 days, N=9): 0 Number (%) of subjects
- Headache (AE considered related to study medication) ([1]; 1,200 µg OD 7 days, N=9): 0 Number (%) of subjects
- Headache (AE) ([1]; 1,200 µg OD 7 days, N=9): 0 Number (%) of subjects
- Nausea (AE considered related to study medication) ([1]; 1,200 µg OD 7 days, N=9): 0 Number (%) of subjects
- Parosmia (AE considered related to study medication) ([1]; 1,200 µg OD 7 days, N=9): 0 Number (%) of subjects
- Severe AE ([1]; 1,200 µg OD 7 days, N=9): 0 Number (%) of subjects
- AE considered related to study medication ([1]; 1,600 µg OD 7 days, N=7): 0 Number (%) of subjects
- AE leading to death ([1]; 1,600 µg OD 7 days, N=7): 0 Number (%) of subjects
- AE leading to withdrawal ([1]; 1,600 µg OD 7 days, N=7): 0 Number (%) of subjects
- At least one AE ([1]; 1,600 µg OD 7 days, N=7): 3 (42.9) Number (%) of subjects
- At least one SAE ([1]; 1,600 µg OD 7 days, N=7): 0 Number (%) of subjects
- Back pain (AE) ([1]; 1,600 µg OD 7 days, N=7): 0 Number (%) of subjects
- Diarrhea (AE considered related to study medication) ([1]; 1,600 µg OD 7 days, N=7): 0 Number (%) of subjects
- Flatulence (AE considered related to study medication) ([1]; 1,600 µg OD 7 days, N=7): 0 Number (%) of subjects
- Headache (AE considered related to study medication) ([1]; 1,600 µg OD 7 days, N=7): 0 Number (%) of subjects
- Headache (AE) ([1]; 1,600 µg OD 7 days, N=7): 0 Number (%) of subjects
- Nausea (AE considered related to study medication) ([1]; 1,600 µg OD 7 days, N=7): 0 Number (%) of subjects
- Parosmia (AE considered related to study medication) ([1]; 1,600 µg OD 7 days, N=7): 0 Number (%) of subjects
- Severe AE ([1]; 1,600 µg OD 7 days, N=7): 0 Number (%) of subjects
- Tmax [2]: 3 h
- AUC(0-t) ([2]; 2400 µg): 35.2 ng·h/mL
- Cmax ([2]; 2400 µg): 1.23 ng/mL
- Tmax ([2]; 2400 µg): 3 h
- half-life ([2]; 2400 µg): 49.1 h
- AUC(0-t) ([2]; 4000 µg): 75.8 ng·h/mL
- Cmax ([2]; 4000 µg): 2.55 ng/mL
- Tmax ([2]; 4000 µg): 3 h
- half-life ([2]; 4000 µg): 44 h
- AUC(0-t) ([2]; 4800 µg): 77.4 ng·h/mL
- Cmax ([2]; 4800 µg): 2.72 ng/mL
- Tmax ([2]; 4800 µg): 3 h
- half-life ([2]; 4800 µg): 40 h
